According to ChEMBL document CHEMBL1131343, “Nonpeptide cyclic cyanoguanidines as HIV-1 protease inhibitors: synthesis, structure-activity relationships, and X-ray crystal structure studies” (J Med Chem, 1998):

Legend:
[1] = system: Human immunodeficiency virus 1; experiment: The antiviral potency (IC90) was assessed by measuring their effect on the accumulation of viral RNA transcripts on HIV-1 RF infected MT-2 cells; type: functional; conditions: Human immunodeficiency virus 1, MT2
Outline: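 HIV-1 RF infection of MT-2 cells; the read-out is viral RNA transcript accumulation measured 3 days after infection. IC90 is taken from this read-out.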

[2] = molecular target: Human immunodeficiency virus type 1 protease (Human immunodeficiency virus 1, UniProt Q72874); experiment: Binding affinity for HIV-1 protease enzyme was measured by using fluorescent peptide substrate

Nc1ccc(CN2C(=O)N(Cc3ccc(N)cc3)[C@H](Cc3ccccc3)[C@H](O)[C@@H](O)[C@H]2Cc2ccccc2)cc1
IC90 [1]: 110 nM | Ki [2]: 1.1 nM

N#CN=C1N(Cc2cccc(CO)c2)[C@H](Cc2ccccc2)[C@H](O)[C@@H](O)[C@@H](Cc2ccccc2)N1Cc1cccc(CO)c1
IC90 [1]: 590 nM | Ki [2]: 1.7 nM

N#Cc1ccc(CN2C(=O)N(Cc3ccc(C#N)cc3)[C@H](Cc3ccccc3)[C@H](O)[C@@H](O)[C@H]2Cc2ccccc2)cc1
IC90 [1]: 5800 nM | Ki [2]: 52 nM

CCCCN1C(=NC#N)N(CCCC)[C@H](Cc2ccccc2)[C@H](O)[C@@H](O)[C@H]1Cc1ccccc1
IC90 [1]: 2600 nM | Ki [2]: 2.7 nM

N#CN=C1N(Cc2cccc(O)c2)[C@H](Cc2ccccc2)[C@H](O)[C@@H](O)[C@@H](Cc2ccccc2)N1Cc1cccc(O)c1
IC90 [1]: 130 nM | Ki [2]: 0.72 nM

CC(C)=CCN1C(=O)N(CC=C(C)C)[C@H](Cc2ccccc2)[C@H](O)[C@@H](O)[C@H]1Cc1ccccc1
IC90 [1]: 860 nM | Ki [2]: 1.6 nM

N#CN=C1N(Cc2ccc(O)cc2)[C@H](Cc2ccccc2)[C@H](O)[C@@H](O)[C@@H](Cc2ccccc2)N1Cc1ccc(O)cc1
IC90 [1]: 250 nM | Ki [2]: 2.6 nM

N#CN=C1N(CC2CC2)[C@H](Cc2ccccc2)[C@H](O)[C@@H](O)[C@@H](Cc2ccccc2)N1CC1CC1
IC90 [1]: 5000 nM | Ki [2]: 22 nM

N#Cc1cccc(CN2C(=O)N(Cc3cccc(C#N)c3)[C@H](Cc3ccccc3)[C@H](O)[C@@H](O)[C@H]2Cc2ccccc2)c1
IC90 [1]: 2200 nM

N#CN=C1N(Cc2cccc(OCc3ccccc3)c2)[C@H](Cc2ccccc2)[C@H](O)[C@@H](O)[C@@H](Cc2ccccc2)N1Cc1cccc(OCc2ccccc2)c1
IC90 [1]: > 67300 nM | Ki [2]: 1370 nM

N#CN=C1N(Cc2cccc(N)c2)[C@H](Cc2ccccc2)[C@H](O)[C@@H](O)[C@@H](Cc2ccccc2)N1Cc1cccc(N)c1
IC90 [1]: 500 nM | Ki [2]: 7.4 nM

NC(=O)NC1=N[C@H](Cc2ccccc2)[C@H](O)[C@@H](O)[C@@H](Cc2ccccc2)N1
IC90 [1]: > 142000 nM | Ki [2]: > 12500 nM

N#CN=C1N(Cc2ccccc2)[C@H](Cc2ccccc2)[C@H](O)[C@@H](O)[C@@H](Cc2ccccc2)N1Cc1ccccc1
IC90 [1]: 3800 nM | Ki [2]: 20 nM

N#CN=C1N(CC2CCCCC2)[C@H](Cc2ccccc2)[C@H](O)[C@@H](O)[C@@H](Cc2ccccc2)N1CC1CCCCC1
IC90 [1]: 1100 nM | Ki [2]: 5.7 nM

N#CN=C1N(Cc2ccc(CO)cc2)[C@H](Cc2ccccc2)[C@H](O)[C@@H](O)[C@@H](Cc2ccccc2)N1Cc1ccc(CO)cc1
IC90 [1]: 3200 nM | Ki [2]: 11 nM

O=C1N(Cc2ccc(OCc3ccccc3)cc2)[C@H](Cc2ccccc2)[C@H](O)[C@@H](O)[C@@H](Cc2ccccc2)N1Cc1ccc(OCc2ccccc2)cc1
IC90 [1]: > 70000 nM | Ki [2]: 542 nM

O=C1N[C@H](Cc2ccccc2)[C@H](O)[C@@H](O)[C@@H](Cc2ccccc2)N1
Ki [2]: 267 nM

O=C1N(Cc2cccc(OCc3ccccc3)c2)[C@H](Cc2ccccc2)[C@H](O)[C@@H](O)[C@@H](Cc2ccccc2)N1Cc1cccc(OCc2ccccc2)c1
IC90 [1]: > 70000 nM | Ki [2]: 340 nM

N#CN=C1N(Cc2ccc3ccccc3c2)[C@H](Cc2ccccc2)[C@H](O)[C@@H](O)[C@@H](Cc2ccccc2)N1Cc1ccc2ccccc2c1
IC90 [1]: > 79000 nM | Ki [2]: 22 nM

O=C1N(Cc2ccc(CO)cc2)[C@H](Cc2ccccc2)[C@H](O)[C@@H](O)[C@@H](Cc2ccccc2)N1Cc1ccc(CO)cc1 [DMP-323]
IC90 [1]: 57 nM

CCCN1C(=NC#N)N(CCC)[C@H](Cc2ccccc2)[C@H](O)[C@@H](O)[C@H]1Cc1ccccc1
IC90 [1]: 7400 nM | Ki [2]: 14 nM

N#CN=C1N(Cc2ccc(N)cc2)[C@H](Cc2ccccc2)[C@H](O)[C@@H](O)[C@@H](Cc2ccccc2)N1Cc1ccc(N)cc1
IC90 [1]: 2300 nM | Ki [2]: 25 nM

N#CN=C1N(Cc2ccc(OCc3ccccc3)cc2)[C@H](Cc2ccccc2)[C@H](O)[C@@H](O)[C@@H](Cc2ccccc2)N1Cc1ccc(OCc2ccccc2)cc1
IC90 [1]: 67300 nM | Ki [2]: 900 nM

N#CN=C1N(CC2CCC2)[C@H](Cc2ccccc2)[C@H](O)[C@@H](O)[C@@H](Cc2ccccc2)N1CC1CCC1
IC90 [1]: 840 nM | Ki [2]: 2 nM

N#CN=C1N(CC2CCCC2)[C@H](Cc2ccccc2)[C@H](O)[C@@H](O)[C@@H](Cc2ccccc2)N1CC1CCCC1
IC90 [1]: 350 nM | Ki [2]: 1.5 nM

O=C1N(Cc2ccc([N+](=O)[O-])cc2)[C@H](Cc2ccccc2)[C@H](O)[C@@H](O)[C@@H](Cc2ccccc2)N1Cc1ccc([N+](=O)[O-])cc1
IC90 [1]: 8400 nM | Ki [2]: 32 nM

C=CCN1C(=NC#N)N(CC=C)[C@H](Cc2ccccc2)[C@H](O)[C@@H](O)[C@H]1Cc1ccccc1
IC90 [1]: 51000 nM | Ki [2]: 37 nM

N#CN=C1N(Cc2cccc(C#N)c2)[C@H](Cc2ccccc2)[C@H](O)[C@@H](O)[C@@H](Cc2ccccc2)N1Cc1cccc(C#N)c1
IC90 [1]: 3100 nM | Ki [2]: 27 nM

Nc1cccc(CN2C(=O)N(Cc3cccc(N)c3)[C@H](Cc3ccccc3)[C@H](O)[C@@H](O)[C@H]2Cc2ccccc2)c1 [MOZENAVIR]
IC90 [1]: 130 nM | Ki [2]: 0.28 nM

CC(C)CCN1C(=O)N(CCC(C)C)[C@H](Cc2ccccc2)[C@H](O)[C@@H](O)[C@H]1Cc1ccccc1
IC90 [1]: 4300 nM

N#CN=C1N(Cc2ccc(C#N)cc2)[C@H](Cc2ccccc2)[C@H](O)[C@@H](O)[C@@H](Cc2ccccc2)N1Cc1ccc(C#N)cc1
IC90 [1]: 7700 nM | Ki [2]: 128 nM

N#CN=C1N(Cc2cccc([N+](=O)[O-])c2)[C@H](Cc2ccccc2)[C@H](O)[C@@H](O)[C@@H](Cc2ccccc2)N1Cc1cccc([N+](=O)[O-])c1
IC90 [1]: 17700 nM | Ki [2]: 89 nM

O=C1N(Cc2ccc3ccccc3c2)[C@H](Cc2ccccc2)[C@H](O)[C@@H](O)[C@@H](Cc2ccccc2)N1Cc1ccc2ccccc2c1
IC90 [1]: 3900 nM | Ki [2]: 0.31 nM

CC(C)CCN1C(=NC#N)N(CCC(C)C)[C@H](Cc2ccccc2)[C@H](O)[C@@H](O)[C@H]1Cc1ccccc1
IC90 [1]: 1100 nM | Ki [2]: 3.8 nM

O=C1N(CC2CCCCC2)[C@H](Cc2ccccc2)[C@H](O)[C@@H](O)[C@@H](Cc2ccccc2)N1CC1CCCCC1
IC90 [1]: 96000 nM

N#CN=C1N(Cc2ccc([N+](=O)[O-])cc2)[C@H](Cc2ccccc2)[C@H](O)[C@@H](O)[C@@H](Cc2ccccc2)N1Cc1ccc([N+](=O)[O-])cc1
IC90 [1]: 19300 nM | Ki [2]: 67 nM

O=C1N(Cc2ccc(O)cc2)[C@H](Cc2ccccc2)[C@H](O)[C@@H](O)[C@@H](Cc2ccccc2)N1Cc1ccc(O)cc1
IC90 [1]: 32 nM

CC(C)=CCN1C(=NC#N)N(CC=C(C)C)[C@H](Cc2ccccc2)[C@H](O)[C@@H](O)[C@H]1Cc1ccccc1
IC90 [1]: 4700 nM | Ki [2]: 30 nM
